Here are results for 17 compounds from ChEMBL document CHEMBL1154590, “Synthesis and evaluation of dimeric 1,2,3,4-tetrahydro-naphthalenylamine and indan-1-ylamine derivatives with mast cell-stabilising and anti-allergic activity” (2010).

One experiment has as its system Rattus norvegicus. The experiment is described as follows: Antiallergic activity in Wistar rat assessed as inhibition of ovalbumin-induced passive cutaneous anaphylaxis reaction at 3 mg/kg, iv treated after 48 hrs of ovalbumin challenge measured after 30 mins. It is filed as functional. The method in brief: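 Female Wistar rats were sensitised by intradermal antiserum (0.1 mL per site) against ovalbumin, raised in rats given ovalbumin with heat-killed Bordetella pertussis. Sites were excised at 30 min, digested in KOH overnight at 37 °C and extracted with H3PO4/acetone. Absorbance read at 620 nm; % inhibition reported.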

Experiment [1] relates to Mast cell. Nature of the experiment: Inhibition of 48/80-induced histamine release in Wistar rat peritoneal mast cells at 2 x 10^-5 M after 5 mins.
In experiment [2] the test system is Mast cell. Nature of the experiment: Inhibition of 48/80-induced histamine release in Wistar rat peritoneal mast cells at 2 x 10^-5 M after 5 mins. It is filed as functional.
For experiment [3], the system named is Mast cell. The experiment is described as follows: Inhibition of A23187-induced histamine release in Wistar rat peritoneal mast cells. It is filed as functional. The method, boiled down: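 Rat peritoneal mast cells from female Wistar rats, in mast cell medium (MCM) buffer. Histamine release was elicited with A23187 at 1 µg ml-1. IC50 determined.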
For experiment [4], the system named is Mast cell. The experiment is described as follows: Inhibition of vancomycin-induced histamine release in Wistar rat peritoneal mast cells. It is filed as functional. The method in brief:
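Peritoneal mast cells from female Wistar rats, in Tyrodes buffer, challenged with vancomycin at 2.52 mg mL-1 to induce degranulation. IC50 determined.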

The subject of experiment [5] is Mast cell. The experiment is described as follows: Inhibition of 48/80-induced histamine release in Wistar rat peritoneal mast cells after 5 mins. It is filed as functional.
For experiment [6], the system named is Mast cell. Nature of the experiment: Inhibition of concanavalin A-induced histamine release in Wistar rat peritoneal mast cells. It is filed as functional. The method in brief:
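Female Wistar rat peritoneal mast cells, in mast cell medium (MCM) buffer. Concanavalin A at 20 µg ml-1 served as the degranulating stimulus. IC50 determined.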

Experiment [7] deals with Mast cell. The experiment is described as follows: Inhibition of anti-IgE-induced histamine release in Brown Norway rat peritoneal mast cells at 10^-5 M.
Experiment [8] concerns Mast cell. The experiment is described as follows: Inhibition of anti-IgE-induced histamine release in Brown Norway rat peritoneal mast cells at 2 x 10^-5 M.

Molecules are shown by their SMILES. Active and inactive are the calls of the source. The calls are words filed in the database; no cut-off is given here.

A word on the inhibition in vivo: it is the change of the read-out against control, counted positive when it falls. As usually defined, the inhibition is the percentage by which the read-out fell short of the control. What is called IC50 is the concentration needed to halve the response being measured. Read a high IC50 as lower potency.

As for `Cc1ccc(CN(C2CCc3ccccc3C2)C2CC(=O)c3ccccc32)cc1` (stereo unspecified), the inhibition in vivo at 3 mg/kg with Rattus norvegicus was found to be 73%. This compound displayed an inhibition at 20 µM with Mast cell [1] of 68%.

In the case of `C=CCN(C1CCCc2ccccc21)C1CC(=O)c2ccccc21` (stereo unspecified), the inhibition in vivo at 3 mg/kg in the experiment on Rattus norvegicus turned out to be 72%. The same compound showed an inhibition at 20 µM in the experiment with Mast cell [1] of 92%.

For `O=C(O)c1cc(=O)c2c(OCC(O)COc3cccc4oc(C(=O)O)cc(=O)c34)cccc2o1` [CROMOLYN SODIUM], the inhibition in vivo at 3 mg/kg in the experiment with Rattus norvegicus was 99%. For the same compound, testing at 20 µM with Mast cell [1] gave an inhibition of 10%.

On to `COc1cc(CN(C2CCc3ccccc3C2)C2CC(=O)c3ccccc32)cc(OC)c1OC` (stereo unspecified), for which, in the experiment on Rattus norvegicus, the inhibition in vivo at 3 mg/kg worked out at 70%. Testing at 20 µM in the experiment with Mast cell [2] gave an inhibition of 40%.

As to `CN(C1CCCc2ccccc21)C1CC(=O)c2ccccc21` (stereo unspecified), the inhibition in vivo at 3 mg/kg in the experiment on Rattus norvegicus was found to be 13%. Besides, the IC50 was found to be 2000 nM in the experiment on Mast cell [3], 4700 nM in the experiment with Mast cell [4], 1500 nM in the experiment on Mast cell [5] and 700 nM with Mast cell [6]. Besides, in the experiment on Mast cell [1], at 20 µM the inhibition was 93%. Besides, in the experiment with Mast cell [7], the inhibition at 10 µM stood at 68%.

With `COc1cccc2c1C(=O)CC2N(C)C1CCCc2ccccc21` (stereo unspecified), at 20 µM the inhibition in the experiment on Mast cell [2] was 48%.

In the experiment on Mast cell [1], `CN(C1CCOc2ccccc21)C1CC(=O)c2ccccc21` (stereo unspecified) gave an inhibition at 20 µM of 100%.

With `CN(C1CCCc2ccccc21)C1CCCc2ccccc21` (stereo unspecified), the inhibition result with Mast cell [2] is “inactive”.

For `CC(=O)N(C1CCCc2ccccc21)C1CC(=O)c2ccccc21` (stereo unspecified), the inhibition entry with Mast cell [2] is “inactive”.

Regarding `CN(C1CCCc2ccccc21)C1CCC(=O)c2ccccc21` (stereo unspecified), the inhibition in vivo at 3 mg/kg in the experiment on Rattus norvegicus is 29%. Further, the IC50 with Mast cell [3] is 38000 nM; with Mast cell [6], 2400 nM. For the same compound, the inhibition at 20 µM with Mast cell [1] came out at 99%.

As for `CN(C1CCc2ccccc21)C1CCC(=O)c2ccccc21` (stereo unspecified), the inhibition result in the experiment with Rattus norvegicus was “inactive”. The compound also gave an inhibition at 20 µM with Mast cell [1] of 14%.

Regarding `COc1ccc2c(c1)C(N(C)C1CCCc3ccccc31)CC2=O` (stereo unspecified), in the experiment with Rattus norvegicus, the inhibition in vivo at 3 mg/kg was found to be 62%. This compound yielded an inhibition at 20 µM in the experiment with Mast cell [2] of 55%.

Compound `CN(C1CCC(=O)c2ccccc21)C1CC(=O)c2ccccc21` (stereo unspecified) came in with an inhibition at 20 µM in the experiment on Mast cell [1] of 61%.

For `COc1ccc2c(c1)C(N(C)C1CC(=O)c3ccccc31)CCC2` (stereo unspecified), in the experiment on Mast cell [1], at 20 µM the inhibition was 100%.

On to `C=CCN(C1CCc2ccccc2C1)C1CC(=O)c2ccccc21` (stereo unspecified), for which, in the experiment on Rattus norvegicus, the inhibition in vivo at 3 mg/kg was determined as 82%. This compound yielded an inhibition at 20 µM in the experiment with Mast cell [1] of 59%.

As to `CN(C1CCc2ccccc2C1)C1CC(=O)c2ccccc21` (stereo unspecified), the inhibition in vivo at 3 mg/kg with Rattus norvegicus was 98%. Further, the inhibition at 20 µM was determined as 95% in the experiment with Mast cell [8] and 76% with Mast cell [1].

As for `O=C1CC(N(Cc2ccccc2)C2CCc3ccccc3C2)c2ccccc21` (stereo unspecified), the inhibition in vivo at 3 mg/kg with Rattus norvegicus is 79%. This compound also registered an inhibition at 20 µM in the experiment on Mast cell [1] of 67%.
